MEKK2 WT-MEK5 – modulators of MEK5 binding to wildtype MEKK2, primary screen, biochemical, multiplex bead flow cytometry, Alexa488-MEK5. Mitogen-activated protein kinase kinase kinase 2 (Homo sapiens), Q9Y2U5. actives 1.1% (n = 290,000). Alexa488-MEK5 binding to MEKK2 WT; actives lie on both sides. binding response (% of control), % at 10 µM; in the data active = binding response below about 67% or above about 130%; inconclusive = no clear call, values can overlap the other calls; inactive = in between
ABCG2 inh – ABCG2 efflux pump inhibitors, primary screen, multiplex with ABCB1, IgMXP3 cells, flow cytometry; Broad substrate specificity ATP-binding cassette transporter ABCG2 (Homo sapiens), Q9UNQ0; JC-1 efflux; inhibition, % at 6.6 µM; actives 0.1% (n = 190,000); AID 1325, 2008;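 active = inhibition above 80%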
Target sequence (Q9UNQ0 whole entry, looked up): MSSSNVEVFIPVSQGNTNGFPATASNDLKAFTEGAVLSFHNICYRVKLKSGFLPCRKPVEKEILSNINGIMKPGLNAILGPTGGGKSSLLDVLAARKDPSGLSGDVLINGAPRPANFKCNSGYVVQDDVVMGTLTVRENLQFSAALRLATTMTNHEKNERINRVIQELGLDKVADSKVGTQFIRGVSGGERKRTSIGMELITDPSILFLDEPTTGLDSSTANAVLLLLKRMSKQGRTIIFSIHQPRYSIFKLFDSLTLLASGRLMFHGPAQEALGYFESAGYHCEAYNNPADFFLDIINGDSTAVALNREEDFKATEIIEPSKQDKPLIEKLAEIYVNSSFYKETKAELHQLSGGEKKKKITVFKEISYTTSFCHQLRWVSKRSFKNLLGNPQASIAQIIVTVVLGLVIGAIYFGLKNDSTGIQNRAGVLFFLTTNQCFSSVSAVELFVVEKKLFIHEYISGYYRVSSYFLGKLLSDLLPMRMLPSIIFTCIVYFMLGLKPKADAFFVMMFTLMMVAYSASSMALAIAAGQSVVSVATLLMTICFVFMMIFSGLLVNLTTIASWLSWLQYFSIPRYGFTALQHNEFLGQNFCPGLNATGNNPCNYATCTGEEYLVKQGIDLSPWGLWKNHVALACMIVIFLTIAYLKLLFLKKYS
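test system = two drug-resistant human cell lines, ABCG2 and ABCB1 | amount = 3 million cells/mL final, two lines in 1:1 ratio | reagent = JC-1 transporter substrate | doses = one concentration, 6.6 µM final | incubation = 10 min at 25 °C | signal = flow cytometric JC-1 green MFI at 530 nm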
ABCB1 inh – ABCB1 efflux pump inhibitors, primary screen, cell-based, multiplex, flow cytometry, ABCG2 counter-screen; inhibition, % at 6.6 µM; ATP-dependent translocase ABCB1 (Homo sapiens), P08183; actives 0.067% (n = 190,000); AID 1326, 2008; CCRF-Adr cells, JC-1 efflux; in the data active = inhibition above about 40%;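 note: higher value means more JC-1 retained so stronger ABCB1 efflux block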
MEKK3 PB1 HTS – modulators of MEKK3-MEK5 PB1 binding, primary screen, biochemical, wildtype MEKK3, multiplex bead flow cytometry, Alexa488-MEK5 | bead-based flow cytometry, Alexa488-MEK5 binding to MEKK3; actives lie on both sides; 0 = blocked by unlabeled MEK5, 100 = vehicle | binding response (% of control), % at 10 µM | actives 1.4% (n = 290,000) | AID 1529, 2009;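 active = binding response more than 3 SD above or below the average of its plate-row segment, actives on both sides; inconclusive = wells at one plate position flagged as instrument error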;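 note: Alexa488 bead fluorescence after subtracting the streptavidin-only scavenger bead signal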
MEKK2 mut-MEK5 – MEK5 binding signal on mutant MEKK2 PB1, primary screen, biochemical, multiplex bead flow cytometry, Alexa488-MEK5; percent response, % at 10 µM; Alexa488-MEK5 binding to MEKK2 mutant; actives 0.35% (n = 290,000); in the data active = percent response above about 24%, passing the limit was not always enough
Efflux pump mplx – inhibitors of Candida efflux pumps in yeast, primary screen, S. cerevisiae, Nile Red, multiplex; S. cerevisiae Candida pump triplex; inhibition, % at 10 µM; actives 0.44% (n = 330,000); AID 485275, 2010;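 active = plate passing quality check with inhibition over a set limit, or well fluorescence over plate mean plus 4 SD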;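 note: Nile Red retained in pooled yeast measured as flow cytometry median fluorescence; higher means more Nile Red kept so more efflux inhibition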
MEKK2wt confirm – modulators of MEK5 binding to wildtype MEKK2, confirmation, biochemical, single concentration, multiplex bead flow cytometry; AID 1892, 2009; shares compounds with MEKK3 PB1 HTS; binding response (% of control), % at 10 µM; Alexa488-MEK5 binding to MEKK2 WT; actives lie on both sides; actives 2.4% (n = 5,900); in the data active = binding response below about 16% or above about 210%; inactive = in between
MEKK2mut confirm – mutant MEKK2 PB1-MEK5 binding signal retest – biochemical, single concentration, multiplex bead flow cytometry, confirmation | shares compounds with MEKK3 PB1 HTS | Alexa488-MEK5 binding to MEKK2 mutant | percent response, % at 10 µM | actives 2% (n = 5,900); in the data active = percent response mostly above about 71%, no sharp cut-off; inactive = mostly below about 38%;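 note: higher means compound restores mutant binding toward wildtype level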
MEKK3-MEK5 inh – MEKK3 wild-type PB1 binding to MEK5, inhibitors, confirmation, biochemical, bead multiplex flow cytometry, single concentration, wildtype; shares compounds with MEKK3 PB1 HTS; Alexa488-MEK5 binding to MEKK3; stronger effect = lower value; binding response (% of control), % at 10 µM; actives 1.8% (n = 5,900); AID 1894, 2009;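 active = binding response below 72% of control, or above a set upper limit, though filed actives all read lower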
Hits are given with their value; - = inactive; ? = inconclusive; . = not tested or not shown; ! = not confirmed by another sample; [ ] = remark or other dose. An excerpt weighted towards active compounds, which were near 2.5% of everything screened.

SMILES | MEKK2 WT-MEK5 | ABCG2 inh | ABCB1 inh | MEKK3 PB1 HTS | MEKK2 mut-MEK5 | Efflux pump mplx | MEKK2wt confirm | MEKK2mut confirm | MEKK3-MEK5 inh
COc1ccc(-n2nc(C(=O)NCC(=O)NCc3ccc(F)cc3)c3ccccc3c2=O)cc1 | - | . | . | - | - | - | . | . | .
Cn1c(COc2ccccc2O)[n+](C)c2ccccc21 | - | . | . | - | - | - | . | . | .
Cc1cc(C)cc(OC(=O)c2cccnc2)c1 | - | . | . | - | - | - | . | . | .
CC(=O)Nc1nnc(C2=COCCO2)o1 | - | - | - | 58[inhibitor] | - | - | - | - | -
O=C1c2cccc3cccc(c23)C(=O)N1CCN1CCN(CC(O)COc2ccc3ccccc3c2)CC1 (stereo not drawn) | 149.0 | - | - | - | - | - | - | - | -
O=C(Nc1cc(Cl)cc(Cl)c1)C(c1ccccc1)N1CCCCC1 (stereo not drawn) | - | - | - | 153.0 | - | - | - | - | -
Oc1ccccc1/C=N/Nc1cc(N2CCCC2)nc(N2CCCC2)n1 | 181.0 | - | - | - | - | - | - | - | -
CC12CC3CC(C)(C1)CC(C(=O)Nc1nn[nH]n1)(C3)C2 | - | - | - | - | - | - | . | . | .
Cc1cccc(OCC(O)Cn2ccnc2C)c1 (stereo not drawn) | - | . | . | - | - | - | . | . | .
Cc1ccc(NC(=O)Cn2nc(-c3ccccc3)nc2-c2ccccc2)c(C)c1 | - | - | - | 150.0 | - | - | - | - | -
CCC(=O)N(CCc1ccccc1)Cc1cc2cc(OC)ccc2[nH]c1=O | - | . | . | 135.0 | - | - | - | - | -
C[C@@]12C(=O)Nc3ccc(Br)cc3C(=O)N1[C@H]1c3cc(Cl)ccc3OC[C@@H]1[C@@H]2c1ccccc1 | . | . | . | . | . | - | . | . | .
CCOC(=O)N1CCC(N(CCN(C)C)C(=S)Nc2cccc(SC)c2)CC1 | - | - | - | - | - | - | . | . | .
COc1ccccc1-n1c(CNc2c(C)cccc2C)nnc1SCC(=O)N1CCOCC1 | - | - | - | 122 | - | - | - | - | -
CC1CCCN(CCCOc2ccccc2-c2ccccc2)C1 (stereo not drawn) | - | - | - | - | - | . | . | . | .
Cc1ccc2c(c1)[C@H]1[C@H](CO2)[C@H](c2ccccc2)[C@]2(C)C(=O)Nc3ccc(Cl)cc3C(=O)N12 | . | . | . | . | . | - | . | . | .
Oc1ccc(Cl)cc1CNc1cnc2ccccc2c1 | - | . | . | - | - | - | . | . | .
N=c1n(CCCOc2ccccc2Cl)c2ccccc2n1CC(N)=O | - | . | . | - | - | - | . | . | .
CC(NCCCOc1cccc2ccccc12)c1ccccc1 (stereo not drawn) | 175 | . | . | - | - | - | - | - | -
O=C(NCc1nc(-c2ccc(C(F)(F)F)cc2)no1)Nc1cc(Cl)cc(Cl)c1 | 179.0 | . | . | 136.0 | 52.0 | - | - | - | -
COc1ccc2[nH]c(=O)c3c(c2c1)OC(C)(C)C=C3 | - | - | - | - | - | - | . | . | .
CC(/C=N/NC(=O)c1cc(-c2cccs2)[nH]n1)=C\c1ccccc1 | - | - | - | - | - | - | . | . | .
C/C(=N\NC(=O)C(O)c1ccccc1)c1ccc(Br)s1 (stereo not drawn) | - | . | . | - | - | - | . | . | .
COc1ccc(C[C@H]2CN3C(=NC[C@@H]3C(C)C)N2C[C@H](C)NC(=O)c2ccc(C)c(Br)c2)cc1 | 153 | - | - | - | - | - | - | - | -
CN(C)c1ccc(C(=O)n2nnc3ccccc32)cc1 | -7.0[inhibitor] | - | - | 1.0[inhibitor] | - | - | - | - | -
SMILES | MEKK2 WT-MEK5 | ABCG2 inh | ABCB1 inh | MEKK3 PB1 HTS | MEKK2 mut-MEK5 | Efflux pump mplx | MEKK2wt confirm | MEKK2mut confirm | MEKK3-MEK5 inh
O=[N+]([O-])c1ccc(-c2nc(Nc3cccc(O)c3)c3ccccc3n2)cc1 | 146.0 | . | . | - | - | - | - | - | -
O=C(NC1(C(F)(F)F)N=C(c2ccccc2)NC1=O)c1ccccc1F (stereo not drawn) | - | - | - | 134.0 | - | - | - | - | -
C#CCOCCOCCOCCNc1nc(N2CCN(C(=O)[C@H]([C@@H](C)CC)n3cc([C@@H](N)Cc4ccc(O)cc4)nn3)CC2)nc(N2CCN(C(=O)[C@H](Cc3cc4ccccc4[nH]3)n3cc([C@@H](N)C(C)CC)nn3)CC2)n1 (stereo partly drawn) | 237 | - | - | - | 91 | - | 216 | - | -
N#CCCn1cc(/C=N/N=C2\NC(=O)C(CC(=O)O)S2)c(-c2ccc(F)cc2)n1 (stereo not drawn) | - | . | . | - | - | - | . | . | .
C[C@H]1[C@H](C)CC[C@]2(C(=O)O)CC[C@]3(C)C(=CC[C@@H]4[C@@]5(C)C[C@@H](O)[C@H](O)C(C)(C)[C@@H]5CC[C@]43C)[C@H]12 | - | - | - | - | - | - | . | . | .
COc1ccc(/C=C2\SC(=O)N(CCCC(=O)Nc3ccc(C(=O)O)cc3)C2=O)cc1OC | - | . | . | - | - | - | . | . | .
CCc1nc(N2CCCC2C(=O)O)c2oc3ccccc3c2n1 (stereo not drawn) | - | - | - | 57[inhibitor] | - | - | - | - | -
CS(=O)(=O)c1ccc(CNC(=O)[C@]2(C(F)(F)F)C[C@H](CCc3ccccc3)CCCO2)cc1 | - | . | . | 81[inhibitor] | - | - | - | - | -
Oc1ccccc1CNc1cnc2ccccc2c1 | -5.0[inhibitor] | - | - | - | - | - | - | - | -
Cc1cccc(N(CC(N)=O)C2SC(=O)N(c3ccccc3)C2=O)c1 (stereo not drawn) | - | - | - | - | - | - | . | . | .
O=C(CSc1ccccc1C(=O)NCc1ccccc1)NC12CC3CC(CC(C3)C1)C2 | - | - | - | 134 | - | - | - | - | -
COc1ccc2nc3cc(Cl)ccc3c(Nc3cc(C(C)C)c(O)cc3C)c2c1 | 146 | . | . | - | 44 | - | - | 75 | -
CC(C)(C)CC(=O)Nc1nnc(SCC(=O)N2CCCCC2)s1 | - | . | . | - | - | - | . | . | .
O=C(CSc1nnc(SCc2cccc3ccccc23)s1)N=Nc1c(O)[nH]c2ccccc12 | - | - | - | - | - | - | . | . | .
COc1ccccc1N1CCN(CC(O)COc2cccc3ccccc23)CC1 (stereo not drawn) | - | - | - | 75![inhibitor] | - | - | - | - | -
COc1ccc(-n2cc(CN3CCCC3)c(-c3cccc(F)c3)n2)cc1 | - | - | - | - | - | - | . | . | .

Screening results as filed in PubChem BioAssay.
